The subject of experiment [1] is HepG2. In words: Induction of apoptosis in human HepG2 cells assessed as early apoptotic cells at 0.125 uM after 48 hrs in presence of hemoglobin by Annexin V-APC/7-AAD staining based flow cytometry (reference value: 3.18%). It counts as functional. For orientation: A flow cytometer gives signals particle by particle.
Experiment [2] has as its system HepG2. As to the kind of experiment: Induction of apoptosis in human HepG2 cells assessed as necrotic cells at 0.25 uM after 48 hrs by Annexin V-APC/7-AAD staining based flow cytometry (reference value: 2.40%). Type of experiment: functional.
Experiment [3] relates to HepG2. As to the kind of experiment: Cell cycle arrest in human HepG2 cells assessed as G2 phase accumulation at 0.125 uM after 48 hrs in presence of hemoglobin by propidium iodide staining based flow cytometry (reference value: 10.67%). It counts as functional.
The subject of experiment [4] is HepG2. In words: Induction of apoptosis in human HepG2 cells assessed as cell population with intact mitochondrial membrane potential at 0.25 uM measured after 48 hrs by JC-1 staining based flow cytometry (reference value: 98.51%). Type of experiment: functional. A digest of the protocol: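 HepG-2 cells were exposed 48 h to 0.0625, 0.125 or 0.25 µM or to vehicle, then washed in PBS and stained with JC-1 in the dark. Red aggregate versus green monomer fluorescence was measured by flow cytometry to give the percentages of cells with healthy versus collapsed mitochondrial membrane potential.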

In experiment [5] the test system is HepG2. As to the kind of experiment: Induction of apoptosis in human HepG2 cells assessed as early apoptotic cells at 0.25 uM after 48 hrs by […] based flow cytometry (reference value: 3.18%). Type of experiment: functional.
Experiment [6] relates to HepG2. In words: Induction of apoptosis in human HepG2 cells assessed as chromatin condensation at 0.0625 to 0.25 uM measured after 48 hrs by Hoechst 33258 staining based fluorescent microscopic analysis. Type of experiment: functional, cell-based. A digest of the protocol:
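After 48 h exposure to 0.0625, 0.125 or 0.25 µM, or to 0.1% DMSO vehicle, HepG-2 cells were stained with Hoechst 33258. Nuclear morphology, including chromatin condensation and fragmentation, was inspected by fluorescence microscopy.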

The subject of the next experiment is PC-3. In words: Antiproliferative activity against human PC3 cells after 72 hrs by MTT assay. Type of experiment: functional, cell-based. The settings on record: PC-3, 72 h. The method, boiled down:
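MTT assay. Cells were seeded and grown 24 h at 37 °C in 5% CO2, then exposed to compound or left untreated for 72 h. MTT (5 mg/mL stock) was added for 4 h and the formazan dissolved in DMSO. OD was read at 570 nm. IC50 is the concentration giving 50% growth inhibition, reported as mean ± SD of three independent experiments. Vehicle reference was 0.1% DMSO.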
On the technique in general: Tetrazolium assays rely on reduction of a dye to a coloured formazan, in cell work by metabolically active cells.

Activity calls are given as the source filed them. The rule behind the calls is not given here.

For `C[C@H]1CCC/C=C/[C@@H]2C[C@H](OC(=O)CCCC(=O)OCCOc3no[n+]([O-])c3S(=O)(=O)c3ccccc3)C[C@H]2[C@H](OC(=O)CCCC(=O)OCCOc2no[n+]([O-])c2S(=O)(=O)c2ccccc2)/C=C/C(=O)O1`, the Activity in the experiment with HepG2 [1] is 3.49%; in the experiment on HepG2 [2], 5.47%; with HepG2 [3], 6.22%; in the experiment on HepG2 [4] it was 39.86%; with HepG2 [5], 15.03%. Also, the result in the experiment with HepG2 [6] was Active. Besides, in the experiment with PC-3, half-maximal inhibition (IC50) required 25 nM.

These data come from ChEMBL document CHEMBL4138082 (Eur J Med Chem, 2017).
